Consider one compound from ChEMBL document CHEMBL4715824, “Chemical Proteomic Characterization of a Covalent KRASG12C Inhibitor” (ACS Med Chem Lett, 2018).

What is called IC50 is the concentration that gives 50% inhibition.

In assay [1] the target is T1, Quinone oxidoreductase (Homo sapiens) (UniProt Q08257).
T1 sequence (whole entry): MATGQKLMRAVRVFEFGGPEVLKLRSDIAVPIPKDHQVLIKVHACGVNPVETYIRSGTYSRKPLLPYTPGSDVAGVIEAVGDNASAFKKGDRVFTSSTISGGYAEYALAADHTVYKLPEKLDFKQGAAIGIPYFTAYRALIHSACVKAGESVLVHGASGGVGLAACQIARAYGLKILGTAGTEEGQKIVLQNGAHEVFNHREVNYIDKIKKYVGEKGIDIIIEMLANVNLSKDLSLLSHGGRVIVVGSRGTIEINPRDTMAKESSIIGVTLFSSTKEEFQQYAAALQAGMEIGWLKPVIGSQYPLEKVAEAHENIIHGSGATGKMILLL
Description: Covalent binding affinity to CRYZ at Cys45 residue in human NCI-H358 cells assessed as log2 H/L ratio at 10 uM pretreated for 3 hrs followed by N-(((6S,7R)-7-(4-chloro-3-fluorophenyl)-1,4-oxazepan-6-yl)methyl)-2-hydroxyacetamide treatment for 3 hrs by competitive TMT click chemistry pull-down experiment based LC-MS/MS analysis. The note with it: time 6.0 hrs. In kind it is cell-based. In a few lines: (§1)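 H358 cells were pretreated with DMSO (n = 3) or 10 μM compound for 3 h, then 2 μM alkyne probe was added for another 3 h. Cells were lysed, clicked onto azide-agarose resin, digested, TMT-labelled and pooled. The pool was fractionated by high-pH HPLC and each fraction run twice by 60 min low-pH nano LC-MS/MS. Readout was log2 compound/DMSO normalized reporter intensity, with a least-squares means test and FDR adjustment.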

The target in assay [2] is T2, Reticulon-4 (Homo sapiens) (UniProt Q9NQC3).
T2 sequence (whole entry): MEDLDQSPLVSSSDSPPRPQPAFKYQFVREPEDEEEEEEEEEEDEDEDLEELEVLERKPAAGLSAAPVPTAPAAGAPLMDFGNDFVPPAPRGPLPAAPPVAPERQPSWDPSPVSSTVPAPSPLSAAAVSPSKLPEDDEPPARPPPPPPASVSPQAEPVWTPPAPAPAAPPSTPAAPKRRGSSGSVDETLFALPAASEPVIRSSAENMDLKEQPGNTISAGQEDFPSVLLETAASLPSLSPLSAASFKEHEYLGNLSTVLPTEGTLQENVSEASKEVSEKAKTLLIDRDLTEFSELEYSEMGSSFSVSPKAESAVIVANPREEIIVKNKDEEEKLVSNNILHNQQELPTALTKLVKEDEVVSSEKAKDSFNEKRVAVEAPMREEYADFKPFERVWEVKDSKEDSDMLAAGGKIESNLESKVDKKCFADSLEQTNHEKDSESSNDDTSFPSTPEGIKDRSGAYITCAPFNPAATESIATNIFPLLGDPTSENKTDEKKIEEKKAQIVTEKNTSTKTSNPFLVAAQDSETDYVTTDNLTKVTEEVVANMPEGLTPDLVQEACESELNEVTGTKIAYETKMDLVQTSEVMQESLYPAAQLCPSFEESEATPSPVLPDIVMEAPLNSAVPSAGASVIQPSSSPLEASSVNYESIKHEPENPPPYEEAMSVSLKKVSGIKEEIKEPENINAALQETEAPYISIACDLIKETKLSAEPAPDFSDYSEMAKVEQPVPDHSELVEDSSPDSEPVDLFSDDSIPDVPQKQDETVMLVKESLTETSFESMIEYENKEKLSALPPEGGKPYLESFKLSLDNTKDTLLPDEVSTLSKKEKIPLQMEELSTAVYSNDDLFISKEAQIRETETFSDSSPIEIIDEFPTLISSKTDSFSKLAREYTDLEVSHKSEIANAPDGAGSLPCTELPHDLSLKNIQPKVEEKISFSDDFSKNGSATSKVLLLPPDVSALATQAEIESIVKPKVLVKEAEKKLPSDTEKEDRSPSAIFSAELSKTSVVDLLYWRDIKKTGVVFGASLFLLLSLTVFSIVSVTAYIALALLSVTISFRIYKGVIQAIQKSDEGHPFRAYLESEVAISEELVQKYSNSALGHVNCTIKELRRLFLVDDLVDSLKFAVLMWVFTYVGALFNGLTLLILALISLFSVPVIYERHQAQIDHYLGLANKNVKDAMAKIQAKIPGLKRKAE
Description: Covalent binding affinity to RTN4 at Cys1101 residue in human NCI-H358 cells assessed as log2 H/L ratio at 10 uM pretreated for 3 hrs followed by N-(((6S,7R)-7-(4-chloro-3-fluorophenyl)-1,4-oxazepan-6-yl)methyl)-2-hydroxyacetamide treatment for 3 hrs by competitive TMT click chemistry pull-down experiment based LC-MS/MS analysis. The format is cell-based. The note with it: time 6.0 hrs. The method, boiled down:
as §1

Another assay has as its target T3, Heme oxygenase 2 (Homo sapiens, UniProt P30519).
T3 sequence (P30519 whole entry): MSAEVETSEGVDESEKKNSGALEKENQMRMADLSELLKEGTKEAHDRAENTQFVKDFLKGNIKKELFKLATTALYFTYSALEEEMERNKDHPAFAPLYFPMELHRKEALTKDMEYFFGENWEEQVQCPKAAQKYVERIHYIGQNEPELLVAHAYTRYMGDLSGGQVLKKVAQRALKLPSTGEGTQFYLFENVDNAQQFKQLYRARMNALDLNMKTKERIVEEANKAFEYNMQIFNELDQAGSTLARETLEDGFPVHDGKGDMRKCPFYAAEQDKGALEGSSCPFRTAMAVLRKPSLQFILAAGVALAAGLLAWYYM
Description: Covalent binding affinity to HMOX2 at Cys282 residue in human NCI-H358 cells assessed as reduction of log2 H/L ratio for tryptic peptide […] incubated for 4 hrs followed by cell lysis and subsequently labelled with light thiol probe N-((S)-18-iodo-11-isopropyl-10,13,17-trioxo-3,6-dioxa-9,12,16-triazaoctadecyl)-6-((4R,5S)-5-methyl-2-oxoimidazolidin-4-yl)hexanamide and heavy thiol probe 4 for 1 hr under dark conditions followed by tryptic digestion for overnight and measured by discovery ABPP based nano LC-MS/MS analysis. The method, boiled down:
(§2)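 H358 cells were treated 4 h with DMSO, 0.08, 0.4, 2 or 10 μM, each paired with DMSO control cells, in biological duplicate. After lysis and denaturation, treated lysate took heavy thiol probe and control lysate took light probe. Lysates were combined equally, and probe-labelled tryptic peptides were streptavidin-enriched. Peptides were run twice by 180 min data-dependent nano LC-MS/MS. Hits needed log2 H/L below −0.776 (3σ) plus a dose-dependent decrease.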

A further assay concerns the target T4, Quinone oxidoreductase (Homo sapiens, UniProt Q08257).
T4 sequence (Q08257 whole entry): T1 sequence (whole entry)
Description: Covalent binding affinity to CRYZ at Cys45 residue in human NCI-H358 cells assessed as reduction of log2 H/L ratio for tryptic peptide […] incubated for 4 hrs followed by cell lysis and subsequently labelled with light thiol probe N-((S)-18-iodo-11-isopropyl-10,13,17-trioxo-3,6-dioxa-9,12,16-triazaoctadecyl)-6-((4R,5S)-5-methyl-2-oxoimidazolidin-4-yl)hexanamide and heavy thiol probe 4 for 1 hr under dark conditions followed by tryptic digestion for overnight and measured by discovery ABPP based nano LC-MS/MS analysis. In a few lines:
as §2

In the case of `C=CC(=O)N1CCN(c2ncnc3c(F)c(-c4c(O)cccc4F)c(Cl)cc23)CC1`, the Ratio in assay [1] is 0.15; in assay [2] it was -0.4. Also, the half-inhibitory concentration (IC50) on Heme oxygenase 2 came to 7.64 µM; at Quinone oxidoreductase, 8.44 µM.
